From ChEMBL document CHEMBL1142632, “A new bioactive sesterterpene and antiplasmodial alkaloids from the marine sponge hyrtios cf. erecta” (J Nat Prod, 2000) come the findings set out here.

One data set deals with Microbotryum violaceum. The data set is described as follows: Antifungal activity against Ustilago violacea at 50 ug by agar diffusion assay. As to conditions: read-out: IZ. It is filed as functional. The essentials:
(§1)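 Agar diffusion: crude extracts and pure compounds applied at 50 µg per disk; growth inhibition read as zone diameter (mm).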
(In general: A growth-free zone around the sample is the usual read-out of agar diffusion tests.)

Data set [1] has as its target Tyrosine-protein kinase Lck (Homo sapiens) (UniProt P06239). Description: Inhibition of p56 LCK activity at 0.5 mM. Also noted: scale not given: the % may be the effect or the level left. The procedure, abridged:
(§2)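 Nonradioactive ELISA-based tyrosine kinase assay. Samples in DMSO/H2O (1:1) were incubated with 1 U p56lck, 1 µM tyrosine kinase substrate II, 1 mM ATP and 10 mM MgCl2 at 30 °C for 60 to 80 min. Buffers: 20% dilution buffer (HEPES, pH 7.0) and 20% assay buffer (Tris, pH 7.5, with Na3VO4). Absorbance read at 415 nm as residual activity.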

In data set [2] the test system is Plasmodium falciparum. Description: Antiplasmodial activity against chloroquine-sensitive Plasmodium falciparum NF54. It is filed as functional, organism-based. The essentials: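 In vitro assay against P. falciparum strain NF54, of unknown origin and susceptible to standard antimalarials. Chloroquine and artemisinin were run as positive controls.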
In data set [3] the test system is Plasmodium falciparum. The data set is described as follows: Antiplasmodial activity against chloroquine, pyrimethamine-resistant Plasmodium falciparum K1. Type of data set: functional, organism-based. The procedure, abridged: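 In vitro assay against P. falciparum strain K1, a Thailand isolate resistant to chloroquine and pyrimethamine. Chloroquine and artemisinin were run as positive controls.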

The next data set concerns Escherichia coli. The data set is described as follows: Antibacterial activity against Escherichia coli at 50 ug by agar diffusion assay. As to conditions: read-out: IZ. It is filed as functional. The essentials: as §1
In data set [4] the test system is Hepatovirus A. Description: Antiviral activity against HAV 7 in FRhK4 cells assessed as effect on cytopathogenic effect at 0.038 ug/mL after 21 days by immunofluorescence analysis. It is filed as functional, organism-based. The procedure, abridged: (§3)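 FRhK-4 cells in 96-well plates were used. For line 5, cells were inoculated with 2 × 10^7 TCID50/ml HAVcytHB1.1. For line 4, cells were persistently infected with HAV/7. Morphology (cytopathogenicity) was checked microscopically over 21 days, and HAV antigen was detected by immunofluorescence after 21 days.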
In general terms: Damage to the host cells serves as the signal in cytopathic effect assays.

Data set [5] concerns the target Tyrosine-protein kinase Lck (Homo sapiens) (UniProt P06239). The data set is described as follows: Inhibition of p56 LCK activity at 0.7 mM. Also noted: scale not given: the % may be the effect or the level left. The essentials:
as §2

Data set [6] in a line: Cytotoxicity against rat L6 cells. It is filed as cell-based. As to conditions: read-out: MIC.
In data set [7] the test system is Trypanosoma brucei rhodesiense. Description: Antitrypanosomal activity against Trypanosoma brucei subsp. rhodesiense. Type of data set: functional, organism-based.
Data set [8] concerns Hepatovirus A. Description: Antiviral activity against HAV cytHB1.1 in FRhK4 cells assessed as effect on cytopathogenic effect at 0.038 ug/mL after 21 days by immunofluorescence analysis. Type of data set: functional, organism-based. The essentials:
as §3

In data set [9] the target is Human immunodeficiency virus type 1 reverse transcriptase (Human immunodeficiency virus 1) (UniProt Q72547). Description: Inhibition of HIV1 reverse transcriptase assessed as enzyme residual activity at 0.12 mM. The essentials: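 Nonradioactive ELISA-based reverse transcriptase assay. Reaction mixture held 1 ng recombinant HIV-1-RT. Samples were dissolved in 10% DMSO/lysis buffer. Read-out was residual enzyme activity.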

A further data set has as its system Priestia megaterium. The data set is described as follows: Antibacterial activity against Bacillus megaterium at 50 ug by agar diffusion assay. It is filed as functional. As to conditions: read-out: IZ. The procedure, abridged:
as §1

Data set [10] is described as follows: Cytotoxicity against mouse peritoneal macrophages. As to conditions: read-out: MIC. It is filed as cell-based, Macrophage.
Data set [11] has as its target Tyrosine-protein kinase Lck (Homo sapiens) (UniProt P06239). The data set is described as follows: Inhibition of p56 LCK activity at 0.6 mM. Also noted: scale not given: the % may be the effect or the level left. The procedure, abridged: as §2
Data set [12] has the same target. Description: Inhibition of p56 LCK activity at 0.3 mM. Also on record: scale not given: the % may be the effect or the level left. The essentials:
as §2

Each structure is given as a SMILES string. Converted amounts (≈) assume the structure as drawn. The source made the active and inactive calls. The calls are words filed in the database; no cut-off is given here.

Chain of Tyrosine-protein kinase Lck (Homo sapiens) (P06239 2-509 limits assumed): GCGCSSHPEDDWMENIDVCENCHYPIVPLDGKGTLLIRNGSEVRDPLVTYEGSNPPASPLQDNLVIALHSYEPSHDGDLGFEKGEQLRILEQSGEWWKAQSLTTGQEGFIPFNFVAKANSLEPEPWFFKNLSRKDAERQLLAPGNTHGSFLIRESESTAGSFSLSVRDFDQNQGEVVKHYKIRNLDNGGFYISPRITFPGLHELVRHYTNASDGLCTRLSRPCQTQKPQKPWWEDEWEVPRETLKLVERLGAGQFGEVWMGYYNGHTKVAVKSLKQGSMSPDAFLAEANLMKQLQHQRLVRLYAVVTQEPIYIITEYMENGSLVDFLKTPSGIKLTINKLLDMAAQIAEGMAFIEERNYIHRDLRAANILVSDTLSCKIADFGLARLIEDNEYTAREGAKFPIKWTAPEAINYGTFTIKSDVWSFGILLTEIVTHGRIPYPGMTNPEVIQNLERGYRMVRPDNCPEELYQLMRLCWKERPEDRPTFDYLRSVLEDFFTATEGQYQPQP

In the case of `CC1=C(CC/C(C)=C/CC/C(C)=C/CCC2=CCOC2=O)C(C)(C)CCC1`, the zone of inhibition at 50 µg/disc in the data set with Microbotryum violaceum amounted to 2 mm.
As for `CC1=C(CC/C(C)=C/CC/C(C)=C/CCC2=CCOC2=O)C(C)(C)CCC1=O`, the Activity in data set [1] came out at 45%.
For orientation: IC50 means the concentration needed to halve the response being measured. Take `C[C@@H]1CC[C@H]2[C@@H](C)C(=O)O[C@@H]3O[C@@]4(C)CC[C@@H]1[C@]32OO4` [ARTEMISININ]: the half-maximal inhibitory concentration (IC50) amounted to 0.002 µg/mL (≈ 7.08 nM) in the data set with Plasmodium falciparum [2] and 0.001 µg/mL (≈ 3.54 nM) in the data set with Plasmodium falciparum [3].
In the case of `O=C1c2ccccc2-[n+]2ccc3c([nH]c4ccccc43)c21.[Cl-]` [FASCAPLYSIN CHLORIDE], the results for the zone of inhibition at 50 µg/disc in the data set on Escherichia coli and in the data set on Priestia megaterium were 6 mm and 10 mm, respectively. Moreover, the outcome in the data set on Hepatovirus A [4] and in the data set on Hepatovirus A [8] was Active. Moreover, the Activity in [5] and in data set [9] was 10% throughout. Further, in [6], the MCC was found to be 2.5 µg/mL. The concentration for half-maximal inhibition (IC50) in data set [7] stood at 630 nM; in the data set with Plasmodium falciparum [2], 0.034 µg/mL; in the data set with Plasmodium falciparum [3] it was 0.05 µg/mL.
For `CC(=O)CC1(O)c2ccccc2-[n+]2ccc3c([nH]c4ccccc43)c21.[Cl-]` (configuration not stated) [HOMOFASCAPLYSIN A], the zone of inhibition at 50 µg/disc with Escherichia coli was 9 mm; in the data set with Priestia megaterium, 11 mm. The values for the MCC in data set [10] and in [6] were 30 µg/mL and 1.1 µg/mL, respectively. Besides, the Activity came out at 8% in data set [11] and 44% in data set [12]. Moreover, the IC50 in the data set on Plasmodium falciparum [2] came to 0.024 µg/mL; with Plasmodium falciparum [3], 0.014 µg/mL.
